Reference: ChEMBL document CHEMBL3992541, “Combined treatment with zingerone and its novel derivative synergistically inhibits TGF-β1 induced epithelial-mesenchymal transition, migration and invasion of human hepatocellular carcinoma cells” (2017)
Activity calls are given as the source filed them. The rule behind the calls is not given here.

What was measured:
SNU-182 [1] = experiment: Growth inhibition of human SNU182 cells at <12.5 uM after 48 hrs by CCK8 assay; assay type: functional, cell-based
SNU-182 [2] = experiment: Growth inhibition of human SNU182 cells assessed as cell survival at 12.5 uM after 48 hrs by CCK8 assay relative to control; assay type: functional; conditions: SNU-182, 48 h, read-out: Survival
Summary of the method: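 SNU182 human hepatocellular carcinoma cells were exposed to compound at 6.25, 12.5, 25, 50 and 100 µM in serum-free DMEM for 48 h. Viability was read by CCK-8, where WST-8 is reduced by cellular dehydrogenases to a soluble formazan, and expressed as survival relative to vehicle control. Values are mean±SD of triplicates.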

SNU-182 [3] = experiment: Growth inhibition of human SNU182 cells after 48 hrs by CCK8 assay; assay type: functional, cell-based
SNU-182 [4] = experiment: Inhibition of TGFbeta1-induced epithelial-mesenchymal transition in human SNU182 cells assessed as reduction in downregulation of E-cadherin expression at 12.5 uM preincubated for 2 hrs followed by TGFbeta1 addition measured after 48 hrs by Western blot method; assay type: functional, cell-based
Summary of the method: (§1)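 SNU182 cells pretreated 2 h with single agents (12.5 or 40 µM) or the mixture (20 and 40 µM), then stimulated with TGF-β1 5 ng/ml for 48 h. E-cadherin and Snail protein detected by Western blot, with GAPDH as loading control.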

SNU-182 [5] = experiment: Inhibition of TGFbeta1-induced epithelial-mesenchymal transition in human SNU182 cells assessed as reduction in upregulation of Snail expression at 12.5 uM preincubated for 2 hrs followed by TGFbeta1 addition measured after 48 hrs by Western blot method; assay type: functional, cell-based; summary of the method: as §1
SNU-182 [6] = experiment: Inhibition of TGFbeta1-induced epithelial-mesenchymal transition in human SNU182 cells assessed as reduction in MMP2 mRNA expression at 12.5 uM preincubated for 2 hrs followed by TGFbeta1 addition measured after 48 hrs by qRT-PCR method; assay type: functional, cell-based
Summary of the method: (§2)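 SNU182 cells pretreated 2 h with single agents (12.5 or 40 µM) or the mixture (20 or 40 µM), then TGF-β 5 ng/ml for 48 h. MMP-2 and MMP-9 mRNA measured by RT-PCR with densitometry and by qRT-PCR, fold change by the 2^-ΔΔCt method. Mean±SD of triplicates.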

SNU-182 [7] = experiment: Inhibition of TGFbeta1-induced epithelial-mesenchymal transition in human SNU182 cells assessed as reduction in MMP9 mRNA expression at 12.5 uM preincubated for 2 hrs followed by TGFbeta1 addition measured after 48 hrs by qRT-PCR method; assay type: functional, cell-based; summary of the method: as §2

**Q.** For CCCCC/C=C/C(=O)CCc1ccc(O)c(OC)c1 [SHOGAOL], which “growth inhibition (GI)” value (SNU-182 [1]) is on record?
**A.** inactive

**Q.** And the viability at 12.5 µM (SNU-182 [2])?
**A.** > 90%

**Q.** What about the “growth inhibition (GI)” value (SNU-182 [3]) of the same compound?
**A.** Dose-dependent effect

**Q.** What about the inhibition (SNU-182 [4]) of the same compound?
**A.** inactive

**Q.** And the inhibition (SNU-182 [5])?
**A.** inactive

**Q.** And the inhibition (SNU-182 [6])?
**A.** inactive

**Q.** What about the inhibition (SNU-182 [7]) of the same compound?
**A.** inactive
